Laboratory results as given in ChEMBL document CHEMBL3112439, “Inhibition of long chain fatty acyl-CoA synthetase (ACSL) and ischemia reperfusion injury” (Bioorg Med Chem Lett, 2014).
pEC50: −log10 of the molar value. Calls of active or inactive are those of the source. The calls are words filed in the database; no cut-off is given here.

Assays:
Mus musculus [1] = species on record: Mus musculus; experiment: Inhibition of ACSL in mouse solubilized bEND.3 cells using [14C]-palmitic acid as substrate assessed as decrease in radioactivity in aqueous layer at 1.5 uM after 2 hrs by liquid scintillation spectrometric analysis
Leukocyte [2] = experiment: Inhibition of Sprague-Dawley rat leukocytes recruitment assessed as inhibition of cell adhesion in unbranched post-capillary venules of mesentery at 5 uM measured at 120 mins; assay type: functional, tissue-based
Procedure, shortened: (§1)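 Recruitment was induced by L-NAME. Rolling, adhesion and extravasation were counted in post-capillary venules of the mesentery at 120 min. Compound was present at 5 or 50 μM, and vehicle-alone controls were run. Results are mean ± SEM of 3 to 7 independent experiments.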

Mus musculus [3] = species on record: Mus musculus; experiment: Inhibition of ACSL in mouse […] bEND.3 cells assessed as inhibition of [14C]-palmitate incorporation into extractable lipids at 1.5 uM after 2 hrs by liquid scintillation spectrometric analysis
Procedure, shortened: (§2)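 Intact bEND3 brain endothelial cells were labelled with [14C]-palmitic acid with inhibitor at a single concentration, against untreated control cultures. Radioactivity was measured in the extractable lipid fraction, the aqueous fraction and the medium, and total recovery was summed (lipid + aqueous + media). Lipid mass was expressed as % of control. Groups were compared with control by one-way ANOVA and Dunnett's test; n = 3 to 9 independent experiments.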

Mus musculus [4] = species on record: Mus musculus; experiment: Inhibition of ACSL in mouse solubilized bEND.3 cells using [14C]-palmitic acid as substrate assessed as increase in unincorporated radioactivity in media at 1.5 uM after 2 hrs by liquid scintillation spectrometric analysis; procedure, shortened: as §2
Leukocyte [5] = experiment: Inhibition of Sprague-Dawley rat leukocytes recruitment assessed as inhibition of cell extravasation in unbranched post-capillary venules of mesentery at 5 uM measured at 120 mins; assay type: functional, tissue-based; procedure, shortened: as §1
Leukocyte [6] = experiment: Inhibition of Sprague-Dawley rat leukocytes recruitment assessed as inhibition of cell rolling in unbranched post-capillary venules of mesentery at 5 uM measured at 120 mins; assay type: functional, tissue-based; procedure, shortened: as §1
Mus musculus [7] = species on record: Mus musculus; experiment: Effect on mean extractable lipid mass in mouse bEND.3 cells at 1.5 uM relative to control; assay type: functional, cell-based; procedure, shortened: as §2
[8] = Inhibition of ACSL in mouse solubilized bEND.3 cells using [14C]-palmitic acid as substrate after 2 mins by liquid scintillation spectrometric analysis; details: BEND3, 2 min
Procedure, shortened: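 ACSL activity in solubilized bEND3 brain endothelial cells; reaction velocity measured across a range of inhibitor concentrations. EC50 obtained by fitting velocity vs. inhibitor concentration to a constrained three-parameter log(inhibitor) vs. response function.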

Mus musculus [9] = species on record: Mus musculus; experiment: Inhibition of ACSL in mouse solubilized bEND.3 cells using [14C]-palmitic acid as substrate assessed as effect on total recovery of radioactive substrate at 1.5 uM after 2 hrs by liquid scintillation spectrometric analysis; procedure, shortened: as §2
Mus musculus [10] = species on record: Mus musculus; experiment: Inhibition of ACSL in mouse solubilized bEND.3 cells using [14C]-palmitic acid as substrate assessed as increase in unincorporated radioactivity in media at 15 uM after 2 hrs by liquid scintillation spectrometric analysis
Procedure, shortened: (§3)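 In situ assay in intact bEND3 brain endothelial cells given [14C]-palmitic acid; test agents at 15 μM (triacsin C reference at 1.5 μM). Radioactivity measured in the extractable lipid fraction, the aqueous layer and the media, with total recovery summed (lipid + aqueous + media); lipid mass extracted also determined. Treated groups compared with control by one-way ANOVA and Dunnett's t test; n = 3 to 9 independent experiments.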

Mus musculus [11] = species on record: Mus musculus; experiment: Inhibition of ACSL in mouse solubilized bEND.3 cells using [14C]-palmitic acid as substrate assessed as decrease in radioactivity in aqueous layer at 15 uM after 2 hrs by liquid scintillation spectrometric analysis
Mus musculus [12] = species on record: Mus musculus; experiment: Effect on mean extractable lipid mass in mouse bEND.3 cells at 15 uM relative to control; assay type: functional, cell-based; procedure, shortened: as §3
Mus musculus [13] = species on record: Mus musculus; experiment: Inhibition of ACSL in mouse solubilized bEND.3 cells using [14C]-palmitic acid as substrate assessed as effect on total recovery of radioactive substrate at 15 uM after 2 hrs by liquid scintillation spectrometric analysis; procedure, shortened: as §3
Mus musculus [14] = species on record: Mus musculus; experiment: Inhibition of ACSL in mouse […] bEND.3 cells assessed as inhibition of [14C]-palmitate incorporation into extractable lipids at 15 uM after 2 hrs by liquid scintillation spectrometric analysis; procedure, shortened: as §3
Leukocyte [15] = experiment: Inhibition of Sprague-Dawley rat leukocytes recruitment assessed as inhibition of cell rolling in unbranched post-capillary venules of mesentery at 50 uM measured at 120 mins; assay type: functional, tissue-based
Procedure, shortened: (§4)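 Leukocyte recruitment induced by L-NAME, used as an ischemia model, in post-capillary venules of the mesentery. Rolling, adhesion and extravasation scored at 120 minutes with or without compound at 5 or 50 μM; vehicle-alone group included. Mean ± SEM of 3 to 7 independent experiments.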

Leukocyte [16] = experiment: Inhibition of Sprague-Dawley rat leukocytes recruitment assessed as inhibition of cell extravasation in unbranched post-capillary venules of mesentery at 50 uM measured at 120 mins; assay type: functional, tissue-based; procedure, shortened: as §4
Leukocyte [17] = experiment: Inhibition of Sprague-Dawley rat leukocytes recruitment assessed as inhibition of cell adhesion in unbranched post-capillary venules of mesentery at 50 uM measured at 120 mins; assay type: functional, tissue-based; procedure, shortened: as §4

CCC/C=C/C/C=C/C=C/C=N/NN=O [TRIACSIN C]
inhibition (Mus musculus [1]): Active
inhibition (Leukocyte [2]): Active
inhibition (Mus musculus [3]): Active
inhibition (Mus musculus [4]): Active
inhibition (Leukocyte [5]): Active
inhibition (Leukocyte [6]): Active
Activity (Mus musculus [7]): inactive
pEC50 [8]: 6.45
inhibition (Mus musculus [9]): Active

CCC/C=C/C/C=C/C=N/N1CCCS1(=O)=O
inhibition (Mus musculus [10]): inactive
inhibition (Mus musculus [11]): inactive
Activity (Mus musculus [12]): Active
pEC50 [8]: 3.77

CCC/C=C/C/C=C/C=C/CNO
pEC50 [8]: 4.83

CCC/C=C/C/C=C/CN(O)/N=N/c1ccc(C(=O)O)cc1
inhibition (Mus musculus [10]): Active
inhibition (Mus musculus [11]): Active
inhibition (Mus musculus [13]): Active
Activity (Mus musculus [12]): inactive
inhibition (Mus musculus [14]): Active
pEC50 [8]: 4.57

CCC/C=C/C/C=C/C=C/CNc1ccc(C(=O)O)cc1
inhibition (Leukocyte [15]): Active
inhibition (Mus musculus [10]): Active
inhibition (Leukocyte [16]): Active
inhibition (Mus musculus [11]): Active
inhibition (Leukocyte [2]): Active
inhibition (Leukocyte [17]): Active
inhibition (Leukocyte [5]): Active
inhibition (Mus musculus [13]): Active
inhibition (Leukocyte [6]): Active
Activity (Mus musculus [12]): inactive
inhibition (Mus musculus [14]): Active
pEC50 [8]: 5.23

C=CCCCCCCCCCNO
inhibition (Leukocyte [15]): Active
inhibition (Mus musculus [10]): Active
inhibition (Leukocyte [16]): Active
inhibition (Mus musculus [11]): Active
inhibition (Leukocyte [17]): Active
inhibition (Mus musculus [13]): Active
Activity (Mus musculus [12]): inactive
inhibition (Mus musculus [14]): Active
pEC50 [8]: 4.15

C=CCCCCCCCCCNc1ccc(C(=O)O)c(O)c1
inhibition (Mus musculus [10]): Active
inhibition (Mus musculus [11]): Active
inhibition (Mus musculus [13]): Active
Activity (Mus musculus [12]): inactive
inhibition (Mus musculus [14]): Active
pEC50 [8]: 5.16

CCC/C=C/C/C=C/C=C/CN(O)/N=N/c1ccc(C(=O)O)cc1
pEC50 [8]: 4.13

C=CCCCCCCCCCNc1ccc(C(=O)O)cc1
inhibition (Mus musculus [10]): Active
inhibition (Mus musculus [11]): Active
inhibition (Mus musculus [13]): Active
Activity (Mus musculus [12]): inactive
inhibition (Mus musculus [14]): Active
pEC50 [8]: 5.31

C=CCCCCCCCCCn1oc(=O)[nH]c1=O
pEC50 [8]: 5.04

CCC/C=C/C/C=C/C=C/CNN1CCCS1(=O)=O
pEC50 [8]: 3.79

C=CCCCCCCCCCN(O)/N=N/c1ccc(C(=O)O)cc1
pEC50 [8]: 4.14

CCC/C=C/C/C=C/C=C/Cn1oc(=O)[nH]c1=O
pEC50 [8]: 4.27
